Values belong to the compound of their own block, whether it stands above or below them.
How the values were obtained:
[1] = target: T1, Aryl hydrocarbon receptor (Homo sapiens, UniProt P35869); assay: Agonist activity at AhR in human A549 cells assessed as increase in ALDH3A1 expression at 10 uM after 24 hrs by q-RT-PCR analysis; format: cell-based; details: a549, 24 h
T1 sequence (P35869 whole entry): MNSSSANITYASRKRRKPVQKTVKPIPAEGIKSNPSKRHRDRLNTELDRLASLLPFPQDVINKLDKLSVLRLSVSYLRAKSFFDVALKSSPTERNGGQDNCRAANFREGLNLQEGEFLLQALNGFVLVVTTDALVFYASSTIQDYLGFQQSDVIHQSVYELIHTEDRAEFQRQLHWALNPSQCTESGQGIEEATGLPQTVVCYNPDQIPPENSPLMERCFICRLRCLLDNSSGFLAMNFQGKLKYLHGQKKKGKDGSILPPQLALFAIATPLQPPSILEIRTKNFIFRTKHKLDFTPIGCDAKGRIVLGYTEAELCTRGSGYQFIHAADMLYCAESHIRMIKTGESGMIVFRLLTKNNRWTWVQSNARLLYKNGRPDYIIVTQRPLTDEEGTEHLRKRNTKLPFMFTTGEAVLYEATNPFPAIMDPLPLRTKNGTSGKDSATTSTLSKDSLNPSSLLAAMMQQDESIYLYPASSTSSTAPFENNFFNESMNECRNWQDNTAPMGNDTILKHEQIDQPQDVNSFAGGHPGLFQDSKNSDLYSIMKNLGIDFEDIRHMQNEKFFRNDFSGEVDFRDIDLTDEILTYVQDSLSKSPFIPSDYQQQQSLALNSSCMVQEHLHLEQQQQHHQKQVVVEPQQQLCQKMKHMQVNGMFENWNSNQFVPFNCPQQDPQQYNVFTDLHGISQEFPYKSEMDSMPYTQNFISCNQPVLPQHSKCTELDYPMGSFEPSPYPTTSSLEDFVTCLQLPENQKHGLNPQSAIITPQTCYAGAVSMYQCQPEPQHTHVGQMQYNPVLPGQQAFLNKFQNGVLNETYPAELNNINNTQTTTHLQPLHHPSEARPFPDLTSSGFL
Outline: (§1)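 A549 lung carcinoma cells grown at 37 °C in DMEM with 10% FBS, seeded 2.75 × 10^5 per well one day ahead. Treated 24 h with 10 μM or 0.5 μM compound in 0.1% final DMSO; mock was DMSO only. RNA then analysed by RT-qPCR, normalised to 18S rRNA, 2–ΔΔCt fold change vs mock; n = 3; two-tailed unpaired t-test, p < 0.05.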

[2] = target: T2, AhR (aryl hydrocarbon receptor) (Homo sapiens, UniProt P35869); assay: Agonist activity at AhR in human HuH7 cells at 10 uM after 24 hrs by renilla luciferase reporter gene assay relative to control; format: cell-based; details: read-out: FC
T2 sequence (P35869 whole entry): T1 sequence (P35869 whole entry)
Outline: (§2)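 Huh7 cells seeded 20 000 per well, next day co-transfected with XRE-driven firefly luciferase (pGL4.43 luc2P/XRE) and Renilla plasmids by lipofection. A day later treated 24 h at 0.1, 0.5, 5 or 10 μM, 1% final DMSO, then lysed. Luciferase read in technical triplicate; signal normalised to Renilla and to DMSO vehicle.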

Huh-7 [3] = assay: Cytotoxicity against human HuH7 cells assessed as reduction in metabolic activity after 24 hrs by MTT assay; format: ADME, cell-based; details: Huh-7, 24 h
Outline: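 Huh7 cells seeded 10 000 per well, next day given serial dilutions of 0.012–200 μM (2% final DMSO) for 24 h. After a PBS wash, cells incubated 3 h with MTT at 2.5 mg mL–1; crystals dissolved in DMSO, absorbance read at 562 nm and normalised to mock; EC50 from dose–response curve.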

[4] = target: T1, Aryl hydrocarbon receptor; assay: Agonist activity at AhR in human HuH7 cells assessed as increase in CYP1B1 expression at 10 uM after 24 hrs by RT-qPCR analysis; format: ADME, cell-based
Outline: (§3)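 Huh7 hepatoma cells in DMEM with 10% FBS at 37 °C, seeded 2.75 × 10^5 per well the day before. Exposed 24 h to 10 μM or 0.5 μM compound, 0.1% final DMSO, against DMSO-only mock. RT-qPCR with 18S rRNA normalisation; fold change by 2–ΔΔCt relative to mock; n = 5; unpaired two-tailed t-test, p < 0.05.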

[5] = target: T1, Aryl hydrocarbon receptor; assay: Agonist activity at AhR in human HuH7 cells assessed as effect on GSTA1 expression at 10 uM after 24 hrs by qRT-PCR analysis; format: cell-based; outline: as §3
[6] = target: T1, Aryl hydrocarbon receptor; assay: Agonist activity at AhR in human HuH7 cells assessed as increase in UGT1A expression at 10 uM after 24 hrs by RT-qPCR analysis; format: ADME, cell-based; outline: as §3
[7] = target: T1, Aryl hydrocarbon receptor; assay: Agonist activity at AhR in human HuH7 cells assessed as reduction in ALDH3A1 expression at 10 uM after 24 hrs by q-RT-PCR analysis relative to control; format: cell-based; outline: as §3
[8] = target: T1, Aryl hydrocarbon receptor; assay: Agonist activity at AhR in human A549 cells assessed as increase in UGT1A expression at 10 uM after 24 hrs by RT-qPCR analysis; format: ADME, cell-based; details: a549, 24 h; outline: as §1
CYP1A1 (via AhR) [9] = target: T3, CYP1A1 (via AhR) (Homo sapiens, UniProt P35869); assay: Agonist activity at AhR in human HuH7 cells assessed as increase in CYP1A1 expression at 10 uM after 24 hrs by microarray analysis relative to control; format: ADME, cell-based; details: read-out: FC
T3 sequence (P35869 whole entry): T1 sequence (P35869 whole entry)
Outline: (§4)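 Transcriptome screen in Huh7 cells seeded 2.75 × 10^5 per well and treated 24 h with 10 μM or 0.5 μM compound (0.1% final DMSO) or DMSO mock. RNA isolated by column kit and profiled on microarray; expression given as fold change versus mock.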

CYP1B1 (via AhR) [10] = target: T4, CYP1B1 (via AhR) (Homo sapiens, UniProt P35869); assay: Agonist activity at AhR in human HuH7 cells assessed as increase in CYP1B1 expression at 10 uM after 24 hrs by microarray analysis relative to control; format: ADME, cell-based; details: read-out: FC; outline: as §4
T4 sequence (P35869 whole entry): T1 sequence (P35869 whole entry)

[11] = target: T1, Aryl hydrocarbon receptor; assay: Agonist activity at AhR in human HuH7 cells after 24 hrs by renilla luciferase reporter gene assay; format: cell-based; outline: as §2
CYP1A1 (via AhR) [12] = target: T3, CYP1A1 (via AhR); assay: Agonist activity at AhR in human HuH7 cells assessed as increase in CYP1A1 expression at 0.5 uM after 24 hrs by microarray analysis relative to control; format: ADME, cell-based; details: read-out: FC; outline: as §4
Huh-7 [13] = assay: Effect on AhR expression in human HuH7 cells at 0.5 uM after 24 hrs by qRT-PCR analysis; format: ADME, cell-based; details: huh-7, 24 h; outline: as §3
[14] = target: T1, Aryl hydrocarbon receptor; assay: Agonist activity at AhR in human HuH7 cells assessed as effect on ALDH3A1 expression at 0.5 uM after 24 hrs by q-RT-PCR analysis; format: cell-based; outline: as §3
[15] = target: T1, Aryl hydrocarbon receptor; assay: Agonist activity at AhR in human A549 cells assessed as increase in CYP1B1 expression at 0.5 uM after 24 hrs by RT-qPCR analysis; format: ADME, cell-based; details: a549, 24 h; outline: as §1
CYP1B1 (via AhR) [16] = target: T4, CYP1B1 (via AhR); assay: Agonist activity at AhR in human HuH7 cells assessed as increase in CYP1B1 expression at 0.5 uM after 24 hrs by microarray analysis relative to control; format: ADME, cell-based; details: read-out: FC; outline: as §4
A549 [17] = assay: Effect on XAP2 expression in human A549 cells at 0.5 uM after 24 hrs by qRT-PCR analysis; format: ADME, cell-based; details: a549, 24 h; outline: as §1
[18] = target: T1, Aryl hydrocarbon receptor; assay: Agonist activity at AhR in human A549 cells assessed as increase in UGT1A expression at 0.5 uM after 24 hrs by RT-qPCR analysis; format: ADME, cell-based; details: a549, 24 h; outline: as §1
[19] = target: T1, Aryl hydrocarbon receptor; assay: Agonist activity at AhR in human HuH7 cells assessed as increase in UGT1A expression at 0.5 uM after 24 hrs by RT-qPCR analysis; format: ADME, cell-based; outline: as §3
A549 [20] = assay: Effect on AhR expression in human A549 cells at 0.5 uM after 24 hrs by qRT-PCR analysis; format: ADME, cell-based; details: a549, 24 h; outline: as §1
Huh-7 [21] = assay: Effect on XAP2 expression in human HuH7 cells at 0.5 uM after 24 hrs by qRT-PCR analysis; format: ADME, cell-based; details: huh-7, 24 h; outline: as §3
[22] = target: T1, Aryl hydrocarbon receptor; assay: Agonist activity at AhR in human A549 cells assessed as increase in CYP1A1 expression at 0.5 uM after 24 hrs by RT-qPCR analysis; format: ADME, cell-based; details: a549, 24 h; outline: as §1
[23] = target: T1, Aryl hydrocarbon receptor; assay: Agonist activity at AhR in human HuH7 cells assessed as effect on GSTA1 expression at 0.5 uM after 24 hrs by qRT-PCR analysis; format: cell-based; outline: as §3

Activity [1]: Active
fold induction at 24 h, 10 µM [2]: ≤ 17
Activity [4]: Active
Activity [5]: Not Active
Activity [6]: Active
fold change (FC) [7]: 0.65
Activity [8]: Active
fold induction at 24 h, 10 µM (CYP1A1 (via AhR) [9]): 10.5
fold induction at 24 h, 10 µM (CYP1B1 (via AhR) [10]): 8.6
Activity [11]: Dose-dependent effect
SMILES: O=C1Nc2ccccc2/C1=C/c1nc2ccccc2c(=O)[nH]1
EC50 (Huh-7 [3]): 31.3 µM

fold induction at 24 h, 0.5 µM (CYP1A1 (via AhR) [12]): 3.28
Activity (Huh-7 [13]): Not Active
Activity [14]: Active
Activity [15]: Active
fold induction at 24 h, 0.5 µM (CYP1B1 (via AhR) [16]): 1.35
Activity (A549 [17]): Not Active
Activity [18]: Active
Activity [19]: Active
Activity (A549 [20]): Not Active
Activity (Huh-7 [21]): Not Active
Activity [22]: Active
Activity [11]: Dose-dependent effect
Activity [23]: Not Active
SMILES: O=C1Nc2ccccc2/C1=C\c1nnc2ccccc2c1Cl
EC50 (Huh-7 [3]): 9.6 µM
